# Compound activity (PubChem)
# Rows were chosen to be rich in hits. Some 1.7% of all compounds tested hit in one or more screens of this group.
# HNF4A DNA FP – change in binding of human HNF4 alpha to DNA. P41235. HNF4a-FITC DNA binding, fluorescence polarization, 1 h. activity change, % at 10 µM. actives 0.3% (n = 360,000). AID 1224865; in the data active means activity change above about 30%, passing the limit was not always enough
# TPT1 inh – blocks Candida albicans tRNA 2'-phosphotransferase. recombinant caTPT1, FP RNA substrate dephosphorylation. inhibition, % at 5 µM. actives 0.81% (n = 300,000);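 active means inhibition above the mean of all tested compounds plus 3 SD, set per screening campaign, cut at about 24% in these data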;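 further: plate controls were DMSO alone for no effect and ferristatin control at 100 nM for full effect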
# IDE cell activ – IDE (human) activation, cell-based; HEK cells, FAbeta-B cleavage, fluorescence polarization; 0% vehicle, 100% cell-free pure enzyme wells; actives 0.073% (n = 340,000); AID 493087; activation, % at 5.96 µM;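 active means activation above the mean of all tested compounds plus 3 SD, set per screening campaign, cut at about 17% in these data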
# Rpn11 inh – Rpn11 (human) deubiquitinase inhibition; inhibition, % at 20 µM; O00487; human 26S proteasome, Ub4-pepOG fluorescence polarization; 20S core pre-blocked with epoxomicin; AID 588493; actives 0.59% (n = 360,000);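 active means inhibition at 20 µM, scaled to each plate's controls, above about 33%, limit read from the data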
# Target sequence (O00487 whole entry, looked up): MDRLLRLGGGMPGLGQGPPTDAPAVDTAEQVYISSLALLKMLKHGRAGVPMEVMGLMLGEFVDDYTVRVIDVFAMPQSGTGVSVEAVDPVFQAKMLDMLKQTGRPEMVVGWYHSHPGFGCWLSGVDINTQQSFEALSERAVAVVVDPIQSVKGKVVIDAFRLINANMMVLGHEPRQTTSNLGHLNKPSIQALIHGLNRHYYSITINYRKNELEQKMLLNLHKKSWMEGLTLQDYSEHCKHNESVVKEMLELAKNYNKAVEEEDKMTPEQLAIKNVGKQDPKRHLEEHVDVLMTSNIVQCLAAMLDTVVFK
# CSN inh – CSN deneddylation inhibition; AID 651999; inhibition, % at 12.5 µM; Q92905; actives 0.38% (n = 360,000); Purified CSN, SCF-Nedd8-OG deneddylation, fluorescence polarization;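 active means pattern-corrected inhibition above about 35%, with an unprinted fluorescence ratio check between 0.5 and 1.5, limit read from the data, passing the limit was not always enough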;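 further: 0% = enzyme with substrate and 100% = substrate without enzyme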
#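 Material: purified human Csn5 enzyme expressed in HEK293T cells / Medium: Tris buffer pH 7.5, NaCl, DTT, Tween-20, trehalose, ovalbumin / Compound dosing: 12.5 µM single point / Schedule: 90 min incubation of compound, enzyme and substrate at room temperature / Signal: fluorescence polarization of the substrate / Control set: no-enzyme wells high, enzyme-with-substrate wells low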
# IDE cell inh – cellular human IDE inhibition. actives 0.41% (n = 320,000). AID 434962. HEK cells, FAbetaB cleavage, fluorescence polarization. inhibition, % at 5.59 µM. P14735;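 active means percent inhibition above the average of all tested compounds plus 3 SD, set per screening campaign, cut at about 16% in these data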;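 further: IDE supplied by intact live HEK cells; FP after avidin binding of uncleaved biotin substrate so inhibition keeps polarization high; 0% = DMSO wells and 100% = 60 µM reference IDE inhibitor Ii1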
# Numbers without * were called inactive; / = no result shown.
SMILES,HNF4A DNA FP,TPT1 inh,IDE cell activ,Rpn11 inh,CSN inh,IDE cell inh
Cc1cc(/C=C(\C#N)C(=O)N2CCOCC2)c(C)n1C1CCCC1,7,-1,5,5,110*,2
Nc1nc(COC(=O)CCC(=O)c2ccccc2)nc(Nc2ccccc2)n1,30,/,-3,7,106*,/
CCOc1cc(C2C(C#N)=C(N)SC(N)=C2C#N)ccc1OCCN1CCOCC1,4,46*,1,19,6,8
O=[N+]([O-])c1c(Nc2ccc(O)cc2)cc(Cl)c2nonc12,2,-1,-4,-8,11,0
Cc1cc(C(=O)CCC(=O)N(C)CC(=O)Nc2ccccc2Br)c(C)s1,6,-3,0,4,54*,1
COc1ccc(Cn2c(-c3ccc(C)cc3)nc3c(c(=O)c4ccccc4n3C)c2=O)cc1,8,2,4,-9,44*,0
CN(c1ccccc1)S(=O)(=O)c1cccc(NC(=O)COc2cccc([N+](=O)[O-])c2)c1,-3,/,18*,-7,0,4
CC1(C(=O)NS(=O)(=O)c2cccc(F)c2)CCN1C(=O)C1CCCCC1 (stereo not given),2,/,/,3,4,/
C[C@H](NC(=O)C1CCN(S(=O)(=O)c2ccccc2)CC1)C(=O)NCc1cccnc1,-1,/,/,-2,-4,/
O=C(c1cccc([N+](=O)[O-])c1)c1ccc2[nH]c(=O)[nH]c2c1,4,4,-1,-4,97*,-1
CCOC(=O)N1CCc2c(sc(NC(=O)c3ccc(S(=O)(=O)N4CCCC4)cc3)c2C#N)C1,23,20,-1,50*,16,2
N=C1/C(=C\c2ccc(-c3cc(Cl)cc(Cl)c3)o2)C(=O)N=C2SC=C(c3ccccc3)N12,4,8,-1,14,5,6
CCCc1ccc(Oc2cc(C)nc(N3CCOCC3)n2)cc1,3,1,2,-1,94*,3
CN(C)CC(=O)N[C@@H]1CC[C@@H](CCNS(=O)(=O)c2ccccc2)O[C@@H]1CO,6,/,/,/,-5,/
CNC[C@@H]1Oc2ccc(NS(=O)(=O)c3ccc(OC)cc3)cc2CC(=O)N([C@H](C)CO)C[C@@H]1C,9,/,22*,5,7,2
CCN(Cc1ccccc1)C(=S)Nc1cc(C(=O)OC)ccc1C(=O)OC,33*,3,3,0,2,0
CC(=O)Nc1cc(-c2ccc(N)nc2)cn2c(-c3cccc(C(F)(F)F)c3)cnc12,23,/,/,38,12,/
Cc1[nH]nc2c1C(c1ccc(F)cc1)C(C#N)=C(N)O2 (stereo not given),0,1,1,-1,2,8
CC1Oc2ccc(C#N)cc2N(Cc2ccc(F)cc2)C1=O (stereo not given),4,/,/,-2,1,/
O=c1oc(/C=C/c2ccco2)nc2sc3c(c12)CCC3,-11,0,-3,2,42*,-4
Fc1ccc(CN2CCN(c3ncccn3)CC2)cc1,1,1,0,-8,37*,-7
CC1(C(=O)NCc2ccccc2)CSCC(=O)N1Cc1ccco1 (stereo not given),3,/,/,/,1,/
O=C(N/N=C/c1ccc([N+](=O)[O-])cc1)c1cccc(N2CCCC2=O)c1,-2,-3,0,-8,3,8
Cc1ccc([C@@H]2CC(=O)[C@@H]3CN(S(=O)(=O)c4ccc(C)cc4)[C@H](c4ccccc4)C[C@@H]3N2S(=O)(=O)c2ccc(C)cc2)cc1,-1,/,/,4,-5,/
O=C1C(SCCO)=C(SCCO)C(=O)c2ccccc21,4,0,-121,16,25,53*
COc1cccc(C(=O)/C=C/Nc2ccc(S(=O)(=O)Nc3onc(C)c3C)cc2)c1,85*,-3,6,20,-9,0
Nc1ccccc1CCc1ccccc1N,0,/,/,0,0,/
OC(CN1CCNCC1)Cn1ccc2ccccc21 (stereo not given),/,-7,/,/,/,18*
